In ChEMBL document CHEMBL3286317, “Synthesis and biological evaluation of a unique heparin mimetic hexasaccharide for structure-activity relationship studies” (J Med Chem, 2014):
Active and inactive are the calls of the source. The rule behind the calls is not given here.

Assays:
[1] = target: T1, Vascular endothelial growth factor A, long form (Homo sapiens, UniProt P15692); test: Binding affinity to human recombinant VEGF165 by surface plasmon resonance assay
T1 sequence (P15692 whole entry): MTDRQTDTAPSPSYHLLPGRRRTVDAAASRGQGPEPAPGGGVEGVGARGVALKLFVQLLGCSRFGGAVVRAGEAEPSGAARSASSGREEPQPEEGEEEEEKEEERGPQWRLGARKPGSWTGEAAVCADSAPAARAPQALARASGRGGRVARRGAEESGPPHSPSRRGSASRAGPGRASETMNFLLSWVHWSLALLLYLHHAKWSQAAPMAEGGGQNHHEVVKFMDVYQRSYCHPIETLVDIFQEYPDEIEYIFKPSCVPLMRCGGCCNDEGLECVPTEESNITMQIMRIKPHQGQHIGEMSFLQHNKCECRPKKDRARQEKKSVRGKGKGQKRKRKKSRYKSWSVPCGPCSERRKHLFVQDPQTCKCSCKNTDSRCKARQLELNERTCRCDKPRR
Procedure, shortened: (§1)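 Biotinylated low-molecular-weight heparin was captured on a neutravidin surface. Protein at varying concentrations was mixed with a hexasaccharide dilution series and injected. Free protein was read from a quadratic slope-vs-concentration standard curve. KD = [P_free][H_total]/[P_bound], averaged over three hexasaccharide concentrations.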

[2] = target: T2, Fibroblast growth factor 2 (Homo sapiens, UniProt P09038); test: Binding affinity to human recombinant FGF2 by surface plasmon resonance assay; procedure, shortened: as §1
T2 sequence (P09038 143-288 limits assumed): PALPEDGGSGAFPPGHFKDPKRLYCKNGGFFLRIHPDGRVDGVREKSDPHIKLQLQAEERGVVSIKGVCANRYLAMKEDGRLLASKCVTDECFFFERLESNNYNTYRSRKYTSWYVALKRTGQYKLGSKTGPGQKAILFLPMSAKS

[3] = target: T3, P-selectin/P-selectin glycoprotein ligand 1 (Homo sapiens, UniProt P16109+Q14242); test: Inhibition of PSEL/PSGL1 (unknown origin) interaction; type: protein assay
T3 sequence (Q14242 whole entry): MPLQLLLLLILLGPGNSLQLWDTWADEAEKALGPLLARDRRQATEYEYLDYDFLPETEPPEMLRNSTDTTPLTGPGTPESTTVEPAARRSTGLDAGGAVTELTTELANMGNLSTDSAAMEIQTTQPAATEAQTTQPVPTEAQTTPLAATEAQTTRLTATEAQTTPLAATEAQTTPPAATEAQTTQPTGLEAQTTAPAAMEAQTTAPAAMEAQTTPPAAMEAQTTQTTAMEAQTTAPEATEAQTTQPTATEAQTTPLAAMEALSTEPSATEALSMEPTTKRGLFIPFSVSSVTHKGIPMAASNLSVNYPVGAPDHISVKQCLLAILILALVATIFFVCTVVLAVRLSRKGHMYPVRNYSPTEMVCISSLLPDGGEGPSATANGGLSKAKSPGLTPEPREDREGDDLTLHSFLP
T3 sequence (P16109 whole entry): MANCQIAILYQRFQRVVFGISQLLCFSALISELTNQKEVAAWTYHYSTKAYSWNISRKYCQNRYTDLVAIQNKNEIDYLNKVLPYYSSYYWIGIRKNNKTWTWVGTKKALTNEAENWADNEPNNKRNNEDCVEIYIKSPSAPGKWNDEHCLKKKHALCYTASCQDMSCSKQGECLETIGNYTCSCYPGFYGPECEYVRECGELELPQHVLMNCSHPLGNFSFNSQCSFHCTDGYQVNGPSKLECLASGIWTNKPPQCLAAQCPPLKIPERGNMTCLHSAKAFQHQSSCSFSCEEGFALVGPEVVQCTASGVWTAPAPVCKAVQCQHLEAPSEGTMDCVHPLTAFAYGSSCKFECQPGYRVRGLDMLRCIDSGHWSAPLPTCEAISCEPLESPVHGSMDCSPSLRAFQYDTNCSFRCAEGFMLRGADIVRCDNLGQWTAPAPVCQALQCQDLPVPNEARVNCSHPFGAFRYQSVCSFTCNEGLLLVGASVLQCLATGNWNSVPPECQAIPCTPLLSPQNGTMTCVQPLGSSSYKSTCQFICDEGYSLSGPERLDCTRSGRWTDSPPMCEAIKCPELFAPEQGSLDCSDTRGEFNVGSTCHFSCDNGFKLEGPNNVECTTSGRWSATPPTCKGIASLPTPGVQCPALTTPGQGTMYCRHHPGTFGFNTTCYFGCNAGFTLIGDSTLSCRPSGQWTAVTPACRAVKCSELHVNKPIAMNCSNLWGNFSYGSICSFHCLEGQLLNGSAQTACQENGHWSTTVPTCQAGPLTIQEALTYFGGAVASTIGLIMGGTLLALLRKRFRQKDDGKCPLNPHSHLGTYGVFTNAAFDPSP
Procedure, shortened: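 Hexasaccharide dilution series mixed with 50 nM PSEL and passed over a PSGL1-Fc-coated SPR surface. Equilibrium response was measured. IC50 came from nonlinear regression of response vs concentration, and Ki from the Cheng–Prusoff equation.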

Sonic hedgehog protein = Sonic hedgehog protein (Homo sapiens, UniProt Q15465); test: Binding affinity to human recombinant Shh by surface plasmon resonance assay; procedure, shortened: as §1
Sonic hedgehog protein, sequence (Q15465 24-197 limits assumed): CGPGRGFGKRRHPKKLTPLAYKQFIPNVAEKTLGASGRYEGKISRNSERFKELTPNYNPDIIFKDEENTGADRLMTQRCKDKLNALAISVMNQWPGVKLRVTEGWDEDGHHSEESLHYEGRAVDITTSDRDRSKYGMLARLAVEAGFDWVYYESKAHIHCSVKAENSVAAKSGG

[4] = target: Bone morphogenetic protein 6 (Homo sapiens, UniProt P22004); test: Binding affinity to human recombinant BMP6 by surface plasmon resonance assay; procedure, shortened: as §1
Bone morphogenetic protein 6, sequence (P22004 375-513 limits assumed): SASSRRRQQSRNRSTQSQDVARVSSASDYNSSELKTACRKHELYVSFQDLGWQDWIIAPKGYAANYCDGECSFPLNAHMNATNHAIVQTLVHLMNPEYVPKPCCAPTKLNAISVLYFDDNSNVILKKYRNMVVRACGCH

[5] = target: T4, Bone morphogenetic protein 4 (Homo sapiens, UniProt P12644); test: Binding affinity to human recombinant BMP4 by surface plasmon resonance assay; procedure, shortened: as §1
T4 sequence (P12644 whole entry): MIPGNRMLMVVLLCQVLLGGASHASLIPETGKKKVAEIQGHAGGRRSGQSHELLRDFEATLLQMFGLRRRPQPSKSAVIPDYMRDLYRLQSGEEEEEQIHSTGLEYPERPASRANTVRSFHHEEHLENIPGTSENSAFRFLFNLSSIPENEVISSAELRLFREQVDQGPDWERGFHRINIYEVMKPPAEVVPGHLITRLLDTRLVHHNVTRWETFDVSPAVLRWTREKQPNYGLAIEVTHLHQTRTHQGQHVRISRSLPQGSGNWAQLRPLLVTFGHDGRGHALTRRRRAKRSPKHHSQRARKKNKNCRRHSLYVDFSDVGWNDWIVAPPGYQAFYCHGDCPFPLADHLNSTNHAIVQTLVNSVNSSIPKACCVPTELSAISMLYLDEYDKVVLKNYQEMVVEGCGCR

[6] = target: T5, Bone morphogenetic protein 2 (Homo sapiens, UniProt P12643); test: Binding affinity to human recombinant BMP2 by surface plasmon resonance assay; procedure, shortened: as §1
T5 sequence (P12643 whole entry): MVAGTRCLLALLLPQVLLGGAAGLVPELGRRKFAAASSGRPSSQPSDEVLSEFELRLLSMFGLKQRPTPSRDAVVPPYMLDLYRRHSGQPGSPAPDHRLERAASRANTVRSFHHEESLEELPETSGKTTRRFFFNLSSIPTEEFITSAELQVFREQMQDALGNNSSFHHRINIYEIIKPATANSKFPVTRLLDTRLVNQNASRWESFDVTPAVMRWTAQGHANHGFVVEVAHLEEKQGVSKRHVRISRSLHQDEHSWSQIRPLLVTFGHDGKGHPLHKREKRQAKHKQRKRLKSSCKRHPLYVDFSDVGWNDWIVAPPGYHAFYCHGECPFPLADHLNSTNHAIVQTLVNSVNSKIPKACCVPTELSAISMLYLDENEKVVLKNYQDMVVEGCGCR

[7] = target: T2, Fibroblast growth factor 2; test: Binding affinity to human recombinant FGF2 at 780 uM by STD-NMR analysis

SMILES	Kd [1]	Kd [2]	Ki [3]	Kd (Sonic hedgehog protein)	Kd [4]	Kd [5]	Kd [6]	Activity [7]
NCCCCCO[C@H]1O[C@H](CO)[C@@H](O[C@@H]2O[C@@H](C(=O)O)[C@@H](O[C@H]3O[C@H](CO)[C@@H](O[C@@H]4O[C@@H](C(=O)O)[C@@H](O[C@H]5O[C@H](CO)[C@@H](O[C@@H]6O[C@@H](C(=O)O)[C@@H](O)[C@H](O)[C@H]6OS(=O)(=O)O)[C@H](O)[C@H]5NS(=O)(=O)O)[C@H](O)[C@H]4OS(=O)(=O)O)[C@H](O)[C@H]3NS(=O)(=O)O)[C@H](O)[C@H]2OS(=O)(=O)O)[C@H](O)[C@H]1NS(=O)(=O)O	86 µM	1 µM	358 µM	122 µM	250000 µM	250000 µM	46 µM	Active
CCCCCO[C@H]1O[C@H](COS(=O)(=O)O)[C@@H](O[C@@H]2O[C@@H](C(=O)O)[C@@H](O[C@H]3O[C@H](COS(=O)(=O)O)[C@@H](O[C@@H]4O[C@@H](C(=O)O)[C@@H](O[C@H]5O[C@H](COS(=O)(=O)O)[C@@H](O[C@@H]6O[C@@H](C(=O)O)[C@@H](O)[C@H](O)[C@H]6OS(=O)(=O)O)[C@H](O)[C@H]5NC(C)=O)[C@H](O)[C@H]4OS(=O)(=O)O)[C@H](O)[C@H]3NC(C)=O)[C@H](O)[C@H]2OS(=O)(=O)O)[C@H](O)[C@H]1NC(C)=O	66 µM	25000 µM	250 µM	27 µM	250000 µM	250000 µM	24 µM	Active
CCCCCO[C@H]1O[C@H](COS(=O)(=O)O)[C@@H](O[C@@H]2O[C@@H](C(=O)O)[C@@H](O[C@H]3O[C@H](COS(=O)(=O)O)[C@@H](O[C@@H]4O[C@@H](C(=O)O)[C@@H](O[C@H]5O[C@H](COS(=O)(=O)O)[C@@H](O[C@@H]6O[C@@H](C(=O)O)[C@@H](O)[C@H](O)[C@H]6OS(=O)(=O)O)[C@H](O)[C@H]5NC(C)=O)[C@H](O)[C@H]4OS(=O)(=O)O)[C@H](O)[C@H]3NS(=O)(=O)O)[C@H](O)[C@H]2O)[C@H](O)[C@H]1NC(C)=O	14 µM	25000 µM	96 µM	23 µM	9 µM	250000 µM	34 µM	Active
